Screening data as filed in PubChem.
STAT1 blocker: STAT1 signaling inhibitors, primary screen, cell-based, HTS, luciferase reporter | 200,000 compounds, 0.35% hits | AID 920, 2007 | inhibition, % at 5.5 µM | NIH 3T3 STAT1-luciferase reporter, IFN-gamma, luminescence;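 active means inhibition above a set limit, the mean inhibition across all tested compounds plus 3 SD, cut at about 34% in these data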
NF-kB neuron act: activators of NF-kB expression in neurons, primary screen, cell-based, HTS; human neuronal cells, NF-kB reporter expression; active compounds read high; fold change at 12.5 µM; 190,000 compounds, 1.6% hits; AID 1239, 2008; in the data active means fold change above about 3.3
APP 5'UTR act: activators of APP 5'UTR luciferase reporter, primary screen, SH-SY5Y cells; SH-SY5Y APP 5'UTR luciferase reporter, luminescence; zero percent = DMSO vehicle wells; activation, % at 2 µM; 190,000 compounds, 1% hits;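 active means activation above a set limit, based on mean plus 3 SD of controls, cut at about 140% in these data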
STAT3 activator: IL-6 driven STAT3 reporter potentiators, primary screen, U3A cells, luciferase, luminescence, MLSCN library; 190,000 compounds, 0.91% hits; IL-6 STAT3-luciferase reporter; 100% = signal with IL-6 EC80 alone; activation (% of control), % at 5.6 µM;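 active means activation above the screen-wide mean of compound activation plus 3 SD, cut at about 130% in these data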
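Test system: STAT3-luciferase reporter U3A cells; Detection: reporter luminescence signal; Times: 1 h compound pre-exposure, 6 h IL-6 stimulation, 37 °C; Benchmarks: IL-6-only high control; Also added: IL-6 stimulus at 33 ng/mL final.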
STAT3 inh: IL-6 driven STAT3 reporter inhibitors, primary screen, U3A cells, luciferase, luminescence, MLSCN library | inhibition, % at 5.5 µM | 190,000 compounds, 0.89% hits | IL-6 STAT3-luciferase reporter; host cell line lacks STAT1;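 active means inhibition above the mean inhibition across all screened compounds plus 3 SD, cut at about 44% in these data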
STAT1 activator: STAT1 signaling activators, primary screen, cell-based, HTS, luciferase reporter. 200,000 compounds, 2.6% hits. activation (% of control), % at 5.5 µM. NIH 3T3 STAT1-luciferase reporter, IFN-gamma, luminescence; 100% = IFN-gamma alone, no compound;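 active means activation above the screen-wide mean activation plus 3 SD, cut at about 130% in these data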
STAT1 act conf: STAT1 signaling activators, confirmation, cell-based, HTS, luciferase reporter; 1,200 compounds, 97% hits; AID 1262, 2008; activation (% of control), % at 5.7 µM; shares compounds with STAT1 activator; NIH 3T3 STAT1-luciferase reporter, IFN-gamma potentiation, luminescence; 100% = IFN-gamma EC80 alone, no compound;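 active means activation above a set limit carried over from the earlier primary STAT1 screen, cut at about 140% in these data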
NFkB act: NF-kB reporter activators, TNF-alpha stimulated, counter-screen for STAT1 activator project, cell-based, HEK293T, luciferase luminescence; shares compounds with STAT1 activator; 100% = TNF-alpha with vehicle only; activation (% of control), % at 5.7 µM; 1,200 compounds, 43% hits; AID 1306, 2008;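 active means activation above the mean of solvent-only control wells plus 3 SD, set per campaign, cut at about 130% in these data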;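 further: TNF-alpha given at a submaximal dose yielding about 80% of full reporter signal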
STAT3 act STAT1c: STAT3 reporter activation by STAT1 hits, confirmation, counter-screen for STAT1 activator project, U3A cells, luciferase, luminescence. shares compounds with STAT1 activator. IL-6; cells lack STAT1; 100 = IL-6 alone, no compound effect. activation (% of control), % at 5.7 µM. 1,200 compounds, 46% hits. AID 1316, 2008;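 active means activation above the solvent-only control well mean plus 3 SD, set per plate batch, cut at about 110% in these data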;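 further: higher means more STAT3 reporter activation so hits are non-selective activators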
Large screens that a line does not name were inactive (follow-up assays come after a bar, where shown). A selection: hits, their analogues and other compounds. The true share with any hit is near 5.1%.

CCC(=O)NNc1ncnc2ccccc12	none
CN1C(=O)C(O)(CC(=O)c2ccccn2)c2cc(Br)ccc21 (stereo not drawn)	none
COC(=O)c1c(NS(=O)(=O)c2ccc(C)cc2)sc2c1CCC(C)C2 (stereo not drawn)	none
O=C(Nc1ccc(-c2nc3cccnc3s2)cc1)c1ccco1	NF-kB neuron act 3.9, APP 5'UTR act 216, STAT1 activator 152 | STAT1 act conf 227 | NFkB act inactive | STAT3 act STAT1c inactive
O=C(N=Nc1c(O)[nH]c2ccccc12)c1ccco1	APP 5'UTR act 142, STAT1 activator 155 | STAT1 act conf 179 | NFkB act inactive | STAT3 act STAT1c 126
COc1ccc(/C(C)=N/NS(=O)(=O)c2ccccc2)c(OC)c1	none
O=C(Nc1ccc2oc(-c3ccccc3Cl)nc2c1)c1ncn[nH]1	NF-kB neuron act 5.11, STAT1 activator 156.3 | STAT1 act conf 204.3 | NFkB act inactive | STAT3 act STAT1c 114.4
O=C(N/N=C\c1cccc(Cl)c1)c1n[nH]c2c1CCCC2	APP 5'UTR act 156.2, STAT1 activator 170.1 | STAT1 act conf 212.4 | NFkB act inactive | STAT3 act STAT1c inactive
Cc1sc(NC(=O)c2ccco2)nc1-c1ccccc1	NF-kB neuron act 6.9, APP 5'UTR act 170, STAT1 activator 202 | STAT1 act conf 237 | NFkB act 135 | STAT3 act STAT1c 112
C=CCn1c(C)cc(C(=O)CSc2nc3ccccc3o2)c1C	STAT1 activator 159.9 | STAT1 act conf 215.2 | NFkB act inactive | STAT3 act STAT1c inactive
O=C(COC(=O)CSc1cc(Cl)ccc1Cl)Nc1ncc(C(F)(F)F)cc1Cl	none
Oc1ccc(/C=N/Nc2ccc(C(F)(F)F)cn2)cc1	NF-kB neuron act 4.8, STAT1 activator 168 | STAT1 act conf 172 | NFkB act inactive | STAT3 act STAT1c inactive
Cc1ccnc(NC(=O)Nc2ccc(F)cc2)c1	NF-kB neuron act 4.8, STAT1 activator 158 | STAT1 act conf 224 | NFkB act inactive | STAT3 act STAT1c inactive
Cc1ccc(S(=O)(=O)NNC2CC(=O)N(c3ccc(Br)cc3)C2=O)cc1 (stereo not drawn)	none
O=C1C(c2cc(=O)c3ccccc3[nH]2)=C(O)c2ccccc21	NF-kB neuron act 7.02, APP 5'UTR act 144.1, STAT1 activator 190.7 | STAT1 act conf 193.5 | NFkB act inactive | STAT3 act STAT1c 118.4
CCOC(=O)c1oc2cccc(OCC(O)CNC(C)C)c2c1C (stereo not drawn)	none
Cc1ccccc1/C=N/NC(=O)c1sccc1C	NF-kB neuron act 5, STAT1 activator 163 | STAT1 act conf 205 | NFkB act 134 | STAT3 act STAT1c inactive
Cc1cc(N2CCOCC2)nc2ccc(NC(=S)NCc3ccc4c(c3)OCO4)cc12	none
CCC(=O)Nc1ccc2oc(-c3ccccc3Br)nc2c1	NF-kB neuron act 5.65, STAT1 activator 159.8 | STAT1 act conf 190.3 | NFkB act 138.2 | STAT3 act STAT1c inactive
O=C1c2ccccc2C(=O)N1CCc1c[nH]c2ccccc12	NF-kB neuron act 4.6, STAT1 activator 158 | STAT1 act conf 177 | NFkB act inactive | STAT3 act STAT1c inactive
COc1ccc2c(c1)CC/C2=N\OC(=O)c1cccc(C)c1	NF-kB neuron act 5.9, STAT1 activator 165 | STAT1 act conf 183 | NFkB act 137 | STAT3 act STAT1c inactive
C/C(=N\O)c1sc(-c2ccccc2)nc1C	NF-kB neuron act 6.4, APP 5'UTR act 177, STAT1 activator 156 | STAT1 act conf 190 | NFkB act inactive | STAT3 act STAT1c 121
CCCCS(=O)(=O)/C=C\C1C2C=CC(C2)C1S(=O)(=O)CCCC (stereo not drawn)	none
Cc1ccc(-c2noc(-c3cc4ccccc4oc3=O)n2)cc1	none
CN(NC(=O)c1ccc(Cl)cc1Cl)C1=NS(=O)(=O)c2ccccc21	none
CC(=O)NC1=NN(C(C)=O)C(C)(c2ccc(Br)cc2)S1 (stereo not drawn)	none
O=C(Nc1ccc(-c2nc3ncccc3o2)cc1)c1ccco1	STAT1 activator 160 | STAT1 act conf 173 | NFkB act inactive | STAT3 act STAT1c inactive
O=C(Nc1nc(-c2cccs2)cs1)c1ccco1	NF-kB neuron act 3.6, APP 5'UTR act 196, STAT1 activator 159 | STAT1 act conf 173 | NFkB act 134 | STAT3 act STAT1c inactive
Cc1nc(N)sc1C(=O)N/N=C/c1ccccc1[N+](=O)[O-]	STAT1 activator 156 | STAT1 act conf 155 | NFkB act inactive | STAT3 act STAT1c 118
CCN(CC)c1cc(C(F)(F)F)nc(-c2ccccn2)n1	none
COc1ccccc1C(=O)NNC(=S)NC(=O)c1sc2ccccc2c1Cl	none
COc1cccc(OC)c1NC(=O)Cc1nn(C)c(=O)c2ccccc12	none
Cc1csc(Nc2cccc3ccccc23)n1	none
COc1ccccc1/C=C/C(=O)NCCC1=CCCCC1	STAT1 activator 159 | STAT1 act conf 170 | NFkB act inactive | STAT3 act STAT1c 134
Cc1cccc(C(=O)Nc2scc(CC(C)C)c2C(=O)O)c1	none
Cc1cccc(Nc2nc3c(s2)CCCC3)c1	NF-kB neuron act 6.57, STAT1 activator 163.9 | STAT1 act conf 207.7 | NFkB act 146.1 | STAT3 act STAT1c inactive
O=[N+]([O-])c1ccc(N=Cc2sc3ccccc3c2O)cc1	none
CCOC(=O)c1sc2nc(NC(=O)C(C)(C)C)sc2c1C	STAT1 activator 156.8 | STAT1 act conf 202.0 | NFkB act 134.3 | STAT3 act STAT1c inactive
O=C(Nc1ccccc1Cl)c1cccc(NC(=O)C2C3CC4OC(=O)C2C4C3)c1 (stereo not drawn)	none
Cc1ccc2cc(CCNC(=O)c3cccs3)c(=O)[nH]c2c1C	NF-kB neuron act 4, STAT1 activator 165 | STAT1 act conf 187 | NFkB act 135 | STAT3 act STAT1c inactive
CCOC(=O)c1sc2nc3c(cc2c1N)COC(C)(CC)C3 (stereo not drawn)	NF-kB neuron act 7.32, APP 5'UTR act 174.8, STAT1 activator 200.8 | STAT1 act conf 287.2 | NFkB act 145.6 | STAT3 act STAT1c inactive
Cc1cc(Br)ccc1NC(=O)CCSc1ccccc1	none
